Results taken from ChEMBL document CHEMBL4513216, “Probing the Open Global Health Chemical Diversity Library for Multistage-Active Starting Points for Next-Generation Antimalarials” (ACS Infect Dis, 2020).

Test: Toxicity liver stage against HepG2, at 10uM
Assay type: cell-based
Design: test concentration 10 uM, cell line HepG2-A16-CD81EGFP
Settings: human, HepG2-A16-CD81EGFP cells; read-out: INHIBITION
In short: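 Uninfected HepG2-A16-CD81EGFP cells, 3 × 10^3 per well, 1536-well, plated on prespotted compound at 10 μM final, parasite-free screening media added to match infected plates; puromycin 10 μM positive, DMSO 0.5% negative; run in parallel with 48 h PbLuc assay at 37 °C, 5% CO2; viability by CellTiter-Glo luminescence, normalized to controls.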

Structure (SMILES) | cytotoxicity at 10 µM
Cc1cc(C)n(NC(=O)c2cccc3c2OCC3)c(=O)c1 | 1.91%
CCC(=O)N1CCC2(COCc3cnc(NCc4ccco4)nc32)C1 (configuration not stated) | -12.9%
Cc1cc(C)nc(C2CCN(C(=O)CCn3ncc4ccccc43)C2)n1 (configuration not stated) | -17.3%
OC(CN1CCN(Cc2cc(F)ccc2F)CC1)C1CC1 (configuration not stated) | 0.353%
CCc1cc(NC(CCO)c2ccc(OC)cc2)n2nccc2n1 (configuration not stated) | -30.4%
CCOCCC(=O)Nc1cc(C)cnc1OC | 18.9%
CCCn1cnnc1CNC(=O)CC1C(=O)NCCN1CC=C(C)C (configuration not stated) | 6.64%
CNC(=O)N1CC[C@@H]2CN(CCc3cccc(OC)c3)S(=O)(=O)[C@@H]2CC1 | -1.46%
O=C(C1CCCN1S(=O)(=O)C1CCCC1)N1CCSCC1 (configuration not stated) | 4.71%
CC(NCCN1CCN(C(=O)C2CCCC2)CC1)c1cnn(C)c1 (configuration not stated) | -4.59%
Cc1cccnc1[C@H](C)Nc1nc(-c2cccnc2)nc2c1CNC2 | -8.52%
Cn1c(NCc2ccc(C(N)=O)cc2)nc2cc(Cl)ccc21 | 1.42%
NC(=O)Cn1nc(-c2ccccc2F)ccc1=O | -7.69%
O=C(Cc1csc(-c2ccccc2)n1)N[C@@H](C(=O)O)c1ccccc1 | 6.56%
N#Cc1nccnc1N1CCC(CSc2ccccc2)C1 (configuration not stated) | 0.957%
O=C1CCCCN1CCc1nc(-c2cccnn2)no1 | -5.67%
CC(C)N1[C@H](CN2CCCC2)C[C@@H]2CN(Cc3ccoc3)CC[C@@H]21 | -157%
CN(C)Cc1cc(C2CCCCN2S(=O)(=O)c2cccc(Cl)c2)nn1C (configuration not stated) | -8.63%
O=C(NCc1ccco1)N1CCC(n2ccc(C(F)(F)F)n2)CC1 | 12.2%
COCC(=O)N(C)Cc1ccc(F)c(F)c1 | -140%
CC1(C)CC(=O)c2cnc3nc(N4CCCC4)[nH]c(=O)c3c2C1 | -2%
COc1cc([C@@H]2N[C@H](c3nccs3)Cc3ccsc32)cc(OC)c1OC | 8.71%
CC(=O)N1CCCN(C(=O)c2oc(Br)cc2C)CC1 | -13.6%

Structure (SMILES) | cytotoxicity at 10 µM
CN(C)S(=O)(=O)N1CC[C@]2(C[C@@H](Oc3ncccc3F)CO2)C1 | -67%
O=C(CC(F)(F)F)Nc1cc(F)ccc1OCC1CCCO1 (configuration not stated) | 5.48%
N#Cc1c(F)cccc1N1CCCC(C(=O)Nc2nccs2)C1 (configuration not stated) | 8.92%
Cc1ccc2oc(C(=O)N3CCCC(n4nc(C)cc4C)C3)cc2n1 (configuration not stated) | 1.25%
Cc1nc(CNCC2CCCN2c2cccnn2)no1 (configuration not stated) | -1.59%
Cc1nn(C)c(N(C)C)c1CNCc1ccccc1Cn1cccn1 | -8.06%
Cn1c2c(c(=O)n1C)CN(C(=O)c1ccco1)CCC2 | 10.5%
Cc1ccsc1C(=O)NCc1ccnc(OCC(F)(F)F)c1 | -6.19%
Cc1noc(Cl)c1CC(=O)NCC(C)(O)c1ccc(F)cc1F (configuration not stated) | -0.837%
O=C([C@@H]1CSCN1)N1CC2(CCNCC2)c2cc(Cl)ccc21 | 4.33%
Cc1cnn(CC2CCCN2C(=O)c2cc3ccccc3[nH]c2=O)c1 (configuration not stated) | 2.38%
O=C(NCCN1CCNC1=O)c1cnc(-c2cccnc2)nc1 | -0.885%
COCC1c2nnn(C)c2CCN1C(=O)COc1ccccc1C (configuration not stated) | -100%
CCS(=O)(=O)c1ncc(CN(C)Cc2cccc(OC)c2)n1CCOC | -0.636%
CSc1nsc(NC(=O)N2CCc3ccccc3C2)n1 | 11.3%
CC(C)c1ocnc1C(=O)NC(c1nnc2n1CCNCC2)C(C)C (configuration not stated) | -9.72%
Cc1nc(C)c(C(=O)N2Cc3cc(F)ccc3CC2C)o1 (configuration not stated) | 6.07%
COCC(=O)N1CCN(C(=O)c2cccs2)[C@@H](C(=O)OC)C1 | -8.64%
Cn1c(NC(=O)CNC(=O)C2CCCC2)nc2cc(Cl)ccc21 | -4.53%
COCC(=O)N1CCc2ccc(=O)n(Cc3csc(C)n3)c2CC1 | 8.19%
Cc1nnc(N2CCCC3(CN(Cc4ccncc4)CCO3)C2)o1 (configuration not stated) | -13.5%
Cc1cc(C(=O)N2CCc3nc(C4CCCCN4)ncc3C2)cs1 (configuration not stated) | -22.4%
Cc1nnc(NC(=O)CSCc2cc(=O)n3ccccc3n2)s1 | 1.5%

Structure (SMILES) | cytotoxicity at 10 µM
CCCS(=O)(=O)N1CCOC2(CCCN(c3ncc(F)cn3)C2)C1 (configuration not stated) | 8.22%
CCNC(=O)CCC(=O)NC(C)Cc1ccccc1Br (configuration not stated) | -4.99%
CN(C)C(=O)c1ccc(C2CCCN2C(=O)c2cccc3c2OCC3)s1 (configuration not stated) | 4.1%
COCCO[C@@H]1CCN(c2cc(OC)ncn2)[C@H]1Cc1cnn(C)c1 | -142%
Cc1ccc2nc(C(=O)N3C[C@@H](C(=O)O)[C@H](c4cccnc4)C3)cn2c1 | 2.98%
Cc1noc(C)c1C(=O)N1C[C@@H]2CN(Cc3cccnc3)CCO[C@@H]2C1 | 5.75%
CN(CCCc1cnn(C)c1)Cc1cc2n(n1)CCCNC2 | 6.49%
Cn1ccc(C(=O)N2C[C@@H]3OCCN(c4ncccn4)[C@@H]3C2)n1 | 5.7%
Cc1noc(CN2CCOC(CN(C)C)C2)n1 (configuration not stated) | -6.61%
CCC(=O)NCC(CC)Oc1cccc(F)c1 (configuration not stated) | -44%
Cc1cc(CN2CCN(c3ccnc(-c4ccccc4)n3)CC2)no1 | -8.92%
COc1ccc(C2=CCN(C(=O)C3CC(=O)N(C4CC4)C3)CC2)cc1 (configuration not stated) | -6.66%
CCc1nnc2n1CCN(C(=O)c1ccc3[nH]nnc3c1)C2 | -0.337%
CCNC(=O)Cn1ncc(N(C)CCc2ccccc2)cc1=O | 5.69%
Cn1cc(Cl)c(CN(Cc2ccsc2)CC2CCCO2)n1 (configuration not stated) | -3.84%
Cc1ccc(S(C)(=O)=O)cc1C(=O)NS(C)(=O)=O | -11.4%
Cc1nc(CNC(=O)NCC2(C)CCCc3ccccc32)no1 (configuration not stated) | -3.05%
COc1c(C)cc(S(=O)(=O)NCC2CNCCOC2)cc1C (configuration not stated) | -3.53%
O=C(Cc1ccc2c(c1)OCO2)N1CCCN(c2nccs2)CC1 | -11.9%
c1coc(-c2noc(CN3CCCCC3Cn3cncn3)n2)c1 (configuration not stated) | -0.915%
Cc1nnc(SCc2cc(=O)n3c4c(sc3n2)CCCC4)[nH]1 | -9.67%
CC(C)c1nnc(NC(=O)C2CSCN2C(=O)C2CCC2)s1 (configuration not stated) | 5.04%
Cc1csc(NC(=O)c2cnc(C3CCCN3)cn2)n1 (configuration not stated) | -41%

Structure (SMILES) | cytotoxicity at 10 µM
CC(C)c1cc(C(=O)N2CCc3ccccc3C2C(=O)O)n(C)n1 (configuration not stated) | 7.28%
Cc1ccc(S(=O)(=O)c2ncccc2CN2CCCCC2)cc1 | -47.6%
CC(=O)NC(C(=O)N(C)Cc1nnc2n1CCC2)C(C)C (configuration not stated) | -7.85%
CCn1c(C2CCNCC2)nn(CCCc2ccccc2)c1=O | 1.4%
COc1ccc(C[C@H]2CN(c3nnc(C)s3)CC[C@H]2OC)cc1 | 8.04%
CCCS(=O)(=O)CCSc1cccc(C#N)c1 | -3.85%
CN(C)c1nc2n(c(=O)n1)CCN2C(=O)Nc1ccccc1 | 4.73%
CN1CCC(c2cncc(-c3cccc(Cl)c3)n2)CC1 | -20.8%
Cc1ccc(-c2nc(CN(Cc3cccs3)CC3CCCO3)no2)cc1 (configuration not stated) | 0.561%
c1cnc(N2CCC3(CC2)CN(CC2CC2)c2ccccc23)nc1 | 19.9%
CC1(C)CC(N(Cc2cccnc2)Cc2cccnc2)CC(C)(C)N1 | 1.3%
CCN(C(=O)NCc1ncc(C)c(OC)c1C)C(C)c1cccnc1 (configuration not stated) | 1.84%
CS(=O)(=O)Nc1ccc(CNC(=O)CN2CCc3ccccc32)cc1 | 7.1%
COc1cccc(C(=O)N2CCc3nc(C4CCCN4)ncc3C2)c1 (configuration not stated) | -7.28%
CCc1nc(CN2CCCN(CC(O)c3ccccc3)CC2)no1 (configuration not stated) | -14%
Cc1nc(NCCSc2ccccn2)c2c(C)noc2n1 | 18.8%
NC1CCC(n2cc(C(=O)N[C@H]3CCCc4ccccc43)nn2)CC1 (some centres not stated) | -5.71%
CSCCCN1CCc2nc(N(C)C)nc(N3CCC(O)CC3)c2C1 | -4.67%
Cc1nc(C)c(C(=O)N2CCc3ccc(F)cc3C2C)o1 (configuration not stated) | -1.65%
Cc1cc(NCc2ccc(CS(N)(=O)=O)cc2)nc(C)n1 | -7.2%
O=C(c1ccoc1)N1CCCCC1c1nc[nH]n1 (configuration not stated) | -7.03%
O=C(CCc1ccsc1)NS(=O)(=O)Cc1ccon1 | -12.6%
COc1ccc(CN2CCC3(CCCN(C)C3=O)C2)c(OC)c1C (configuration not stated) | -0.409%

Structure (SMILES) | cytotoxicity at 10 µM
COC(C)(C)CC(C)NCc1cn2ccccc2n1 (configuration not stated) | -3.48%
Cc1ccc(CN2CC[C@@H]3OCCN(Cc4ccncc4)[C@H]3CC2)s1 | 6.84%
Cc1cc(C(C)(O)CNC(=O)CCn2ccnc2C(C)C)c(C)o1 (configuration not stated) | 4.27%
CCn1ncc2c(C(F)F)cc(-c3ccn(C)n3)nc21 | -1.21%
CCCN1CCCC1Cn1nc(C)cc1C (configuration not stated) | -7.72%
CCN(CC1CCOC1)C(=O)c1cnc2onc(C)c2c1 (configuration not stated) | -10.4%
CC(C)[C@@H]1CN(c2ccc(F)cn2)C[C@H]1NS(C)(=O)=O | 3.69%
Cc1c(C(N)=O)sc2nc(C(F)(F)F)ccc12 | -3.33%
CN(CC1COc2ccccc2O1)C(=O)c1ccc(-c2cn[nH]c2)nc1 (configuration not stated) | 5.37%
CC(C)n1cc(C(=O)NCCN(C)C)c2n[nH]c(=O)c-2c1 | 9.06%
Cc1ccc(C(=O)N2CC(C)(C)[C@@](C)(O)C2)cc1N1CCNC1=O | -2.76%
Fc1ccc(-c2nc(CNC3CCc4ncnn4C3)cs2)cc1 (configuration not stated) | -4.92%
Cc1cnn(CC2CCCN2Cc2ncc(-c3ccccc3)o2)c1 (configuration not stated) | -8.4%
COc1cc(C(=O)NCC2(N(C)C)CCN(C)CC2)c2ccccc2n1 | -0.356%
O=C(O)c1ccc(CCNC(=O)C2(c3ccccc3)CC2)cc1 | 8.29%
CC(C)NC(=O)C1CN(C(=O)NCc2ccccc2)CC12CCOCC2 (configuration not stated) | -84.6%
Cn1c(CC(=O)O)c(Sc2ccccc2)c2ccccc21 | 4.35%
CN(Cc1ccccc1C(F)(F)F)C(C(N)=O)c1ccccc1 (configuration not stated) | 13.2%
COCCN1CCN(CCCS(=O)(=O)N(C)C)CC1C (configuration not stated) | 3.54%
CC(O)(CCc1ccccc1)CNC(=O)c1cccs1 (configuration not stated) | -1.44%
